Laboratory results reported in ChEMBL document CHEMBL4715797, “Structure-Activity Relationships of [des-Arg]Dynorphin A Analogues at the κ Opioid Receptor” (J Med Chem, 2016).
Calls of active or inactive are those of the source. Where a SMILES comes first, the peptide text is derived from it. [ ]: non-standard residue; d: D form. The star is where a group is joined. X1 = Cc1cc(O)cc(C)c1C[C@H](C)C(=O)*; Orn = NCCC[C@H](N)C(=O)O

Tests used:
[1] = Toxicity in mouse HN9.10 cells expressing human KOR assessed as cell viability at 1 mM after 24 hrs by XTT assay; format: cell-based; conditions: read-out: Activity
[2] = Half life in rat plasma by RP-HPLC analysis; format: ADME, cell-free
Method in brief: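 Stock at 50 mg/mL diluted 5-fold into heparinized rat plasma at 37 °C. Aliquots taken at 1, 2, 4, 6, 12 and 24 h were quenched with EtOH (ACN for one analogue) and centrifuged.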

[3] = molecular target: Mu-type opioid receptor (Homo sapiens, UniProt P35372); test: Displacement of [3H]diprenorphine from human MOR expressed in mouse NG108-15 cell membranes incubated for 2 hrs by liquid scintillation counting based radioligand competition assay
Chain of Mu-type opioid receptor (P35372 whole entry): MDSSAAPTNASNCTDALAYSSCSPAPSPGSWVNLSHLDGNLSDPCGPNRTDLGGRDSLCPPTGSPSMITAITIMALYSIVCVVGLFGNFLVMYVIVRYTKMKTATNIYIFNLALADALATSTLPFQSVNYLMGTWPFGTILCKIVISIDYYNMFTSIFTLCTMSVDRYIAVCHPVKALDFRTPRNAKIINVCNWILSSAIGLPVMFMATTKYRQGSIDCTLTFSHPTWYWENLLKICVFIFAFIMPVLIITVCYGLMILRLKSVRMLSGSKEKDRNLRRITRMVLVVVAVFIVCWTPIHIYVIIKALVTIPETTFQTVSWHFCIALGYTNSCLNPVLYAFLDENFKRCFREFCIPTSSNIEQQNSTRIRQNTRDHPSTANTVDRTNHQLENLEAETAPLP

[4] = molecular target: Delta-type opioid receptor (Homo sapiens, UniProt P41143); test: Displacement of [3H]deltorphin-II from human DOR expressed in CHO cell membranes incubated for 2 hrs by liquid scintillation counting based radioligand competition assay
Chain of Delta-type opioid receptor (P41143 whole entry): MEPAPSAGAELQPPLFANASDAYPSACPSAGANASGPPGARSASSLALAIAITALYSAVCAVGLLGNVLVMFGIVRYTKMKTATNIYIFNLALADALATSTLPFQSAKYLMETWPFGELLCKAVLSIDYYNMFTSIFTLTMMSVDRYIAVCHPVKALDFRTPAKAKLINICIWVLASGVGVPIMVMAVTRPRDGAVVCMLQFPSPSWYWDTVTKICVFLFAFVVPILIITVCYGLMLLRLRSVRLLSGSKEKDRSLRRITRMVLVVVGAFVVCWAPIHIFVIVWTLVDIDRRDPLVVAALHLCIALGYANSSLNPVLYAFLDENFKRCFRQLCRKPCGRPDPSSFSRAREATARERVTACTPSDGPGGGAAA
Method in brief: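 Crude membranes from transfected cells, 50 µg protein, in 50 mM Tris-HCl pH 7.4 with bacitracin 50 µg/mL, captopril 10 µM, PMSF 100 µM and BSA 5 mg/mL. Ten concentrations (10−4–10−13 M) were run against 500 pM [3H]deltorphin II for 2 h at rt with shaking. Nonspecific binding was taken with 10 µM naloxone. Filtered on PEI-soaked GF/B, washed in cold saline, scintillation counted.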

[5] = organism: Mus musculus; test: Antinociceptive activity in ICR mouse assessed as elevation in tail withdrawal latency at 10 ug, it measured after 30 mins by tail flick test; format: functional, organism-based; conditions: dose 10.0 µg
[6] = organism: Mus musculus; test: Antinociceptive activity in ICR mouse assessed as elevation in tail withdrawal latency at 1 ug, it measured after 30 mins by tail flick test; format: functional, organism-based; conditions: dose 1.0 µg
[7] = system: Mus musculus; test: Inhibition of KOR selective agonist FE200665-induced antinociceptive activity in ICR mouse assessed as effect on tail withdrawal latency at 10 ug, it dosed 15 mins before FE200665 dosing and measured up to 24 hrs by tail flick test; format: functional, organism-based; conditions: dose 10.0 µg, time hrs <=24
Method in brief: (§1)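 Adult male ICR mice given vehicle (MPH2O) or compound by lumbar puncture, 10 µg in 5 µL, n = 6/treatment, at t = −15 min. At t = 0 they received FE200665, 10 µg in 5 µL by lumbar puncture. Tail flick from 52 °C water retested up to 9 times over 24 h, 10.0 s cutoff. % antinociception = 100×(test−baseline)/(cutoff−baseline). Nonparametric two-way ANOVA with Bonferroni post hoc.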

[8] = system: Mus musculus; test: Inhibition of KOR selective agonist FE200665-induced antinociceptive activity in ICR mouse assessed as effect on tail withdrawal latency at 10 ug, it dosed 15 mins before FE200665 dosing and measured at 24 hrs by tail flick test; format: functional, organism-based; conditions: dose 10.0 µg; method in brief: as §1
[9] = organism: Mus musculus; test: Antinociceptive activity in ICR mouse assessed as elevation in tail withdrawal latency at 0.1 ug, it measured after 30 mins by tail flick test; format: functional, organism-based; conditions: dose 0.1 µg
[10] = molecular target: T1, Kappa-type opioid receptor (Homo sapiens, UniProt P41145); test: Agonist activity at human KOR expressed in CHO cell membranes at 10 uM incubated for 1 hr by liquid scintillation counting based [35S]GTP-gamma-S assay; conditions: Cell membrane
T1 sequence (P41145 whole entry): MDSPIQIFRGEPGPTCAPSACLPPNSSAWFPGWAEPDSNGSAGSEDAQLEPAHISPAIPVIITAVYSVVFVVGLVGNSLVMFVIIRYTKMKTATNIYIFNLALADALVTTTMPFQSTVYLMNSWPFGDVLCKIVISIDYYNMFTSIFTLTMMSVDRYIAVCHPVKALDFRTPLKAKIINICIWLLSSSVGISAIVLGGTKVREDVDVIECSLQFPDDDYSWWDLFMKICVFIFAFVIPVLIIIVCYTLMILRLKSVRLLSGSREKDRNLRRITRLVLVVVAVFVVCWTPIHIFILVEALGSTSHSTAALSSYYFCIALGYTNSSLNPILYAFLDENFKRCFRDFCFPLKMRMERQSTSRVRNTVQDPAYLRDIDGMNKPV
Method in brief: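 Frozen KOR-CHO cell pellets are homogenized and spun at 20 000g. 15 µg of membrane protein is incubated with test compound or vehicle and 0.1 nM [35S]GTPγS in 50 mM Tris-HCl pH 7.4 with 100 mM NaCl, 5 mM MgCl2, 1 mM EDTA and 40 µM GDP, for 1 h at 30 °C. Filtration and scintillation counting follow, and the result is expressed as % of U50,488 stimulation.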

[11] = organism: Cavia porcellus; test: Agonist activity at OPRK in isolated Hartley guinea pig ileum/longitudinal muscle with myenteric plexus assessed as inhibition of electrically stimulated muscle contraction at 1 uM relative to control; format: tissue-based
Method in brief: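 Male Hartley guinea pig LMMP strips under 1 g tension in oxygenated Krebs bicarbonate buffer, 37 °C, field-stimulated at 0.1 Hz, 0.4 ms, supramaximal voltage. Compound tested at 1 µM. Activity given as percent of agonist response relative to the mean signal over the 3 min before drug. Tissue integrity checked first with a PL-017 dose-response curve.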

[12] = molecular target: T1, Kappa-type opioid receptor; test: Antagonist activity at human KOR expressed in CHO cell membranes assessed as reduction in U50,488 induced response incubated for 1 hr by liquid scintillation counting based [35S]GTP-gamma-S assay; set-up: species or system Cell membrane
[13] = molecular target: T1, Kappa-type opioid receptor; test: Antagonist activity at human KOR expressed in CHO cell membranes assessed as reduction in U50,488 induced response incubated for 1 hr by liquid scintillation counting based [35S]GTP-gamma-S assay relative to naloxone; conditions: Cell membrane
Method in brief: (§2)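 The assay uses KOR-CHO membranes (15 µg protein) with 0.1 nM [35S]GTPγS and 40 µM GDP, for 1 h at 30 °C, in the presence of 100 nM U50,488 as agonist. Bound label is counted after filtration. Data are normalized to 100 nM U50,488 (100%) and fit to a three-parameter inhibition curve. Imax is given relative to naloxone.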

[14] = molecular target: T1, Kappa-type opioid receptor; test: Antagonist activity at human KOR expressed in CHO cell membranes assessed as reduction in U50,488 induced response at 10 uM incubated for 1 hr by liquid scintillation counting based [35S]GTP-gamma-S assay relative to naloxone; conditions: Cell membrane; method in brief: as §2
[15] = system: Mus musculus; test: Inhibition of KOR selective agonist FE200665-induced antinociceptive activity in ICR mouse assessed as effect on tail withdrawal latency at 10 ug, it dosed 15 mins before FE200665 dosing and measured at 15 mins by tail flick test; format: functional, organism-based; conditions: dose 10.0 µg, time 30.0 min; method in brief: as §1
[16] = system: Mus musculus; test: Inhibition of KOR selective agonist FE200665-induced antinociceptive activity in ICR mouse assessed as effect on tail withdrawal latency at 10 ug, it dosed 15 mins before FE200665 dosing and measured up to 45 mins by tail flick test; format: functional, organism-based; conditions: dose 10.0 µg, time min <=45; method in brief: as §1
[17] = system: Mus musculus; test: Inhibition of KOR selective agonist FE200665-induced antinociceptive activity in ICR mouse assessed as effect on tail withdrawal latency at 10 ug, it dosed 15 mins before FE200665 dosing and measured after 45 mins by tail flick test; format: functional, organism-based; conditions: dose 10.0 µg, time 60.0 min; method in brief: as §1

Compound: CC[C@H](C)[C@H](NC(=O)[C@H](CCCN=C(N)N)NC(=O)[C@H](CCCN=C(N)N)NC(=O)[C@H](CC(C)C)NC(=O)[C@H](Cc1ccccc1)NC(=O)CNC(=O)CNC(=O)[C@@H](N)Cc1ccc(O)cc1)C(=O)N[C@@H](CCCN=C(N)N)C(=O)N1CCC[C@H]1C(=O)N[C@@H](CCCCN)C(N)=O
- viability at 24 h, 1000 µM [1]: 100%

Compound: CC(=O)N[C@@H](Cc1ccc(O)cc1)C(=O)NCC(=O)NCC(=O)N[C@@H](Cc1ccccc1)C(=O)N[C@@H](CC(C)C)C(=O)N[C@@H](CCCNC(=N)N)C(=O)N[C@H](C)C(=O)N[C@@H](CCCNC(=N)N)C(=O)N1CCC[C@@H]1C(=O)N[C@@H](CCCCN)C(N)=O (Ac-YGGFLR[dA]R[dP]K-NH2)
- half-life [2]: 350 h
- Ki ([3]; ng108-15): Not Active

Compound: CC(=O)N[C@@H](Cc1ccc(O)cc1)C(=O)NCC(=O)N1CCC[C@H]1C(=O)N[C@@H](Cc1ccccc1)C(=O)N[C@@H](CC(C)C)C(=O)N[C@@H](CCCNC(=N)N)C(=O)N[C@H](C)C(=O)N[C@@H](CCCNC(=N)N)C(=O)N1CCC[C@H]1C(=O)N[C@@H](CCCCN)C(N)=O (Ac-YGPFLR[dA]RPK-NH2)
- Ki ([3]; ng108-15): Not Active

Compound: CC(=O)N[C@@H](Cc1ccc(O)cc1)C(=O)NCC(=O)N1CCC[C@H]1C(=O)N[C@@H](Cc1ccccc1)C(=O)N[C@@H](CC(C)C)C(=O)N[C@@H](CCCNC(=N)N)C(=O)N[C@H](C)C(=O)N[C@@H](CCCNC(=N)N)C(=O)N1CCC[C@@H]1C(=O)N[C@@H](CCCCN)C(N)=O (Ac-YGPFLR[dA]R[dP]K-NH2)
- Ki ([3]; ng108-15): Not Active

Compound: CC(=O)N[C@@H](Cc1ccc(O)cc1)C(=O)NCC(=O)N1CCC[C@H]1C(=O)N[C@@H](Cc1ccccc1)C(=O)N[C@@H](CC(C)C)C(=O)N[C@@H](CCCN)C(=O)N[C@H](C)C(=O)N[C@@H](CCCNC(=N)N)C(=O)N1CCC[C@H]1C(=O)N[C@@H](CCCCN)C(N)=O (Ac-YGPFL[Orn][dA]RPK-NH2)
- Ki ([3]; ng108-15): Not Active
- Ki [4]: > 10 µM

Compound: CC[C@H](C)[C@H](NC(=O)[C@H](CCCNC(=N)N)NC(=O)[C@H](CC(C)C)NC(=O)[C@H](Cc1ccccc1)NC(=O)CNC(=O)CNC(=O)[C@@H](C)Cc1c(C)cc(O)cc1C)C(=O)N[C@@H](CCCNC(=N)N)C(N)=O (X1-GGFLRIR-NH2)
- Activity [5]: inactive
- Activity [6]: inactive
- Activity [7]: Active
- Activity [8]: inactive
- Activity [9]: inactive

Compound: CC[C@H](C)[C@H](NC(=O)[C@H](CCCNC(=N)N)NC(=O)[C@H](CC(C)C)NC(=O)[C@H](Cc1ccccc1)NC(=O)CNC(=O)CNC(=O)[C@@H](C)Cc1c(C)cc(O)cc1C)C(=O)N[C@@H](CCCNC(=N)N)C(=O)N1CCC[C@H]1C(=O)N[C@@H](CCCCN)C(N)=O (X1-GGFLRIRPK-NH2)
- viability at 24 h, 1000 µM [1]: 100%
- Activity [10]: inactive
- inhibition [11]: 0%

Compound: CC[C@H](C)[C@H](NC(=O)[C@H](CCCNC(=N)N)NC(=O)[C@H](CC(C)C)NC(=O)[C@H](Cc1ccccc1)NC(=O)CNC(=O)CNC(=O)[C@@H](C)Cc1c(C)cc(O)cc1C)C(=O)N[C@@H](CCCNC(=N)N)C(=O)N1CCC[C@H]1C(=O)N[C@@H](CCCCN)C(=O)O (X1-GGFLRIRPK-OH)
- Activity [10]: inactive
- inhibition [11]: 8.7%

Compound: Ac-YGGFLRIRPK-NH2
- Activity [10]: inactive
- inhibition [11]: 0%

Compound: Ac-YGPFLRIRPK-NH2
- Ki ([3]; ng108-15): Not Active
- Ki [4]: > 10 µM

Compound: H-YGGFLRIRPK-NH2
- IC50 [12]: Not Active
- viability at 24 h, 1000 µM [1]: 100%
- Activity ([10]; filed as agonist): Active
- Imax [13]: inactive

Compound: H-YGGFLRIRPK-OH
- IC50 [12]: Not Active
- viability at 24 h, 1000 µM [1]: 100%
- Activity ([10]; filed as agonist): Active
- Imax [13]: inactive

Compound: H-YGGFLRIRPKLK-OH
- IC50 [12]: Not Active
- Activity ([10]; filed as agonist): Active
- Imax [13]: inactive

Compound: H-YGPFLRIR-NH2
- half-life [2]: 2.1 h
- Ki ([3]; ng108-15): Not Active
- Imax [14]: 29%

Compound: H-YGPFLRIRPK-NH2
- Activity [15]: Active
- Activity [5]: Active
- Activity [16]: Active
- Activity [17]: inactive
- Activity [6]: Active
- half-life [2]: 1.4 h
- viability at 24 h, 1000 µM [1]: 100%
- Ki ([3]; read-out: Ki): > 10 µM
- Imax [14]: 38%
